≈ marks a conversion by molar mass, not a printed value.
Experiments:
Assay type in all cases: functional
Escherichia coli = experiment: Antimicrobial activity against Escherichia coli KCTC 1923 after 24 hrs by broth dilution method; conditions: KCTC 1923, 24 h
Procedure, shortened: (§1)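 Twofold serial dilutions in nutrient broth (0.5–512.0 μg/mL) in microtiter plates. An overnight culture was adjusted to 1.5 × 10⁸ cfu/mL against the 0.5 McFarland standard and added to each dilution. Plates were incubated 24 h at 37 °C. MIC was the lowest concentration giving no visible growth (turbidity).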

Saccharomyces cerevisiae = experiment: Antimicrobial activity against Saccharomyces cerevisiae KCTC 7913 after 48 hrs by broth dilution method; conditions: KCTC 7913, 48 h
Procedure, shortened: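 Yeast maltose broth, with twofold serial dilutions spanning 0.5–512.0 μg/mL in microtiter plates. An overnight yeast culture was adjusted to 1.5 × 10⁸ cfu/mL by the 0.5 McFarland standard and added to each well. Plates were held 48 h at 30 °C. MIC was the lowest concentration without visible turbidity.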

Bacillus subtilis = experiment: Antimicrobial activity against Bacillus subtilis KCTC 1021 after 24 hrs by broth dilution method; conditions: KCTC 1021, 24 h; procedure, shortened: as §1

MIC (Escherichia coli) [µg/mL]	MIC (Saccharomyces cerevisiae) [µg/mL]	MIC (Bacillus subtilis) [µg/mL]	Compound
32 (≈ 132 µM)	256 (≈ 1060 µM)	32 (≈ 132 µM)	C=C/C=C(\C)CC[C@@H](O)C[C@H](O)CC(=O)OC [IEODOMYCIN A]
32 (≈ 152 µM)	256 (≈ 1220 µM)	32 (≈ 152 µM)	C=C/C=C(\C)CC[C@@H]1C[C@H](O)CC(=O)O1 [IEODOMYCIN B]
32 (≈ 140 µM)	256 (≈ 1120 µM)	32 (≈ 140 µM)	C[C@@H](O)CCC/C=C/C=C/[C@@H](O)CC(=O)O [IEODOMYCIN C]
32 (≈ 174 µM)	256 (≈ 1390 µM)	32 (≈ 174 µM)	C[C@@H](O)CCC/C=C/C=C/C(=O)O [IEODOMYCIN D]

Reference: ChEMBL document CHEMBL1811862, “Ieodomycins A-D, antimicrobial fatty acids from a marine Bacillus sp” (2011)
